Source: ChEMBL document CHEMBL1154235, “Rational design and semisynthesis of betulinic acid analogues as potent topoisomerase inhibitors” (J Nat Prod, 2009)
Active and inactive are the calls of the source. The rule behind the calls is not given here.

Assays:
SW948 = assay: Antiproliferative activity against human SW948 cells after 3 days by XTT assay; type: functional, cell-based; conditions: SW948, 72 h
In short: (§1)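 Cells plated at 4000/well and grown 1 day at 37 °C, then exposed to a range of drug concentrations for 3 more days. Read-out by XTT tetrazolium reduction on a plate reader. Each concentration run in triplicate. IC50 taken from a linear-quadratic fit. Assays repeated two or three times and reported as mean ± SE. HCT-116 kept in modified McCoy's 5a and SW948 in Leibovitz's L-15, each with 10% heat-inactivated FBS and 2 mM L-glutamine.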

HCT-116 = assay: Antiproliferative activity against human HCT116 cells after 3 days by XTT assay; type: functional, cell-based; conditions: HCT-116, 72 h; in short: as §1
[1] = target: T1, DNA topoisomerase 1 (Homo sapiens) (UniProt P11387); assay: Inhibition of topoisomerase 1 catalytic activity assessed as relaxation of supercoiled plasmid DNA at 100 uM after 30 mins by agarose gel electrophoresis
T1 sequence (whole entry): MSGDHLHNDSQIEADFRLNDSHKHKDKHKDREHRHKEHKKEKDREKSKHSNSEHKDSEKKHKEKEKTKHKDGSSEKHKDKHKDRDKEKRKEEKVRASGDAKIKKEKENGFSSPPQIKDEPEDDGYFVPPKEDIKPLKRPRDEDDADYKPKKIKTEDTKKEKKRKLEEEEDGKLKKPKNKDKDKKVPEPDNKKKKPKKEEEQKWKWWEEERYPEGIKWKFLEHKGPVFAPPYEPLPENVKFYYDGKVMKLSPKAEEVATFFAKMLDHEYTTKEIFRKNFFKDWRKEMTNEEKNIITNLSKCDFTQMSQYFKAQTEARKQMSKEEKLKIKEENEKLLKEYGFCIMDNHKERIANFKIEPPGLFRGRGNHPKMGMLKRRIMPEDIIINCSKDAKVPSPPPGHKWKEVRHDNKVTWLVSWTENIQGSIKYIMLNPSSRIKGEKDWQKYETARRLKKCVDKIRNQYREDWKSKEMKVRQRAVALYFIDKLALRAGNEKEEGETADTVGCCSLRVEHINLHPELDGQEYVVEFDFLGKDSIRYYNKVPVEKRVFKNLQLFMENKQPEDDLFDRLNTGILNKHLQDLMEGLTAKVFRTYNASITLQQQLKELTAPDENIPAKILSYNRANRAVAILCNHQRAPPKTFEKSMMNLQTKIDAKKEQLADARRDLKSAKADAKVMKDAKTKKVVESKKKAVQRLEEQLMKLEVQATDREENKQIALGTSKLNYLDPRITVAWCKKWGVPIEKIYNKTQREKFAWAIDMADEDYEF
In short: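 Compound at 100 µM final with topoisomerase I (2U), 37 °C 30 min. Stopped with 1% SDS, proteinase K digestion, 1% agarose TAE gel, ethidium bromide stain, imaging quantitation. Scored 0 to 3+ against camptothecin.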

MDA-MB-231 [2] = assay: Antiproliferative activity against human MDA-MB-231 cells after 3 days by MTT assay; type: functional, cell-based; conditions: MDA-MB-231, 72 h
In short: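 MDA-MB-231 cells kept in RPMI 1640 with 10% heat-inactivated FBS and 25 mM HEPES at 37 °C in 5% CO2. Plated at about 15 000/well and preincubated 1 day, then exposed to compound for 3 days at 37 °C, with doses in triplicate. MTT added for 4 h, formazan dissolved in detergent overnight at room temperature in the dark, OD read at 580 nm against a cell-free blank. Cell numbers from a calibration curve; IC50 from dose-response curves.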

[3] = target: DNA topoisomerase 2-alpha (Homo sapiens) (UniProt P11388); assay: Inhibition of topoisomerase 2 alpha catalytic activity assessed as decatenation of kinetoplast DNA at 100 uM after 15 mins by agarose gel electrophoresis
Chain of DNA topoisomerase 2-alpha (Homo sapiens) (P11388 whole entry): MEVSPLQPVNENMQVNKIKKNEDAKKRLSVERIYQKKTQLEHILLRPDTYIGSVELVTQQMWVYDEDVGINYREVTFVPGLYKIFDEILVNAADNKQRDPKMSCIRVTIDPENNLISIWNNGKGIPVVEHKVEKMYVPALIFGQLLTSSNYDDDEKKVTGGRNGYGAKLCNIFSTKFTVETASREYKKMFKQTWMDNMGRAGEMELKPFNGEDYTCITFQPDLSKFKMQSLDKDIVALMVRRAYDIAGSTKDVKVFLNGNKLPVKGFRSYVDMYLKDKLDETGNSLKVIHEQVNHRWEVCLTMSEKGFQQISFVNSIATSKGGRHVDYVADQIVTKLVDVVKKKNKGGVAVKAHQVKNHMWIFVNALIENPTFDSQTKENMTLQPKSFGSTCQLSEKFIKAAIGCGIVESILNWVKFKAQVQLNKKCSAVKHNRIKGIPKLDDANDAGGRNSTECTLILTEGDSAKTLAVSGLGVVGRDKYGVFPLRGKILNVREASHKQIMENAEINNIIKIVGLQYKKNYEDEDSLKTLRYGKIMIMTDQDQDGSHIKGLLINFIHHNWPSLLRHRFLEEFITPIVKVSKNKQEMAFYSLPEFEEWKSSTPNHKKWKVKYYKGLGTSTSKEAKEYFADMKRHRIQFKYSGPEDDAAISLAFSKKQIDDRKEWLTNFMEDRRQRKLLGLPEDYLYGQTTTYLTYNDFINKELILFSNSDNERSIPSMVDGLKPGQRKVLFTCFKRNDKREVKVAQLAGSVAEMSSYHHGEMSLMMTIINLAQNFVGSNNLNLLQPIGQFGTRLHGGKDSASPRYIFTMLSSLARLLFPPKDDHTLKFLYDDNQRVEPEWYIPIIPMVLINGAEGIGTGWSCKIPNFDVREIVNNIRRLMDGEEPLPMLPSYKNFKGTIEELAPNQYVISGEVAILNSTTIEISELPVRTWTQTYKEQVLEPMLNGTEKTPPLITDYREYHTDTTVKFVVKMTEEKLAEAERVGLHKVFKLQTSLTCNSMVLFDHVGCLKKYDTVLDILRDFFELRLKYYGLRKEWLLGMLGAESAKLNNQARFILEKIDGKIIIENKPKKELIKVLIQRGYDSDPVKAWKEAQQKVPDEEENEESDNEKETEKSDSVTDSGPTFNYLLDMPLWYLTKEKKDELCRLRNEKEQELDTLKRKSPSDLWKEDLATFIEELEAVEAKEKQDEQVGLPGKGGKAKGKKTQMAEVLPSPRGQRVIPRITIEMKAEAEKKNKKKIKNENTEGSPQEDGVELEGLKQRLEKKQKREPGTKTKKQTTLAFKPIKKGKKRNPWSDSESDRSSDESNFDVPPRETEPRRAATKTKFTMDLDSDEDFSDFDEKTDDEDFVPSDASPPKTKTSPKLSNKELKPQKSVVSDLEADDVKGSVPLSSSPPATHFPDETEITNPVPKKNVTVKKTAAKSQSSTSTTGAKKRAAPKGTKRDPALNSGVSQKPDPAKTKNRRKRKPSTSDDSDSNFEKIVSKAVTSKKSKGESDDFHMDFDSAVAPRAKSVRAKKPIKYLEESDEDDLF

HL-60(TB) = assay: Growth inhibition of human HL-60(TB) cells; type: functional
MDA-MB-231 [4] = assay: Growth inhibition of human MDA-MB-231 cells; type: functional

| Structure (SMILES) | IC50 (SW948) | IC50 (HCT-116) | inhibition [1] | IC50 (MDA-MB-231 [2]) | inhibition [3] | GI50 (HL-60(TB)) | GI50 (MDA-MB-231 [4]) |
| --- | --- | --- | --- | --- | --- | --- | --- |
| CC[C@@]1(O)C(=O)OCc2c1cc1n(c2=O)Cc2cc3ccccc3nc2-1 [CAMPTOTHECIN] | 0.16 µM | 0.13 µM |  |  |  |  |  |
| C[C@H](C=O)[C@@H]1CC[C@]2(C(=O)O)CC[C@]3(C)[C@H](CC[C@@H]4[C@@]5(C)CC[C@H](O)C(C)(C)[C@@H]5CC[C@]43C)[C@@H]12 | > 25 µM | > 25 µM | Active | 0.17 µM | inactive |  |  |
| C=C(C)[C@@H]1CC[C@]2(C(=O)O)CC[C@]3(C)[C@H](CC[C@@H]4[C@@]5(C)CC[C@H](OC(=O)Nc6ccc(-c7ccccc7)cc6)C(C)(C)[C@@H]5CC[C@]43C)[C@@H]12 | > 25 µM | > 25 µM | inactive | > 25 µM | Active |  |  |
| C=C(C)[C@@H]1CC[C@]2(C(=O)O)CC[C@]3(C)[C@H](CC[C@@H]4[C@@]5(C)CCC(=O)C(C)(C)[C@@H]5CC[C@]43C)[C@@H]12 [BETUNOLIC ACID] | 19.2 µM | 2.61 µM | inactive | 9.77 µM | inactive |  |  |
| COc1cc([C@@H]2c3cc4c(cc3[C@@H](O[C@@H]3O[C@@H]5CO[C@@H](C)O[C@H]5[C@H](O)[C@H]3O)[C@H]3COC(=O)[C@H]23)OCO4)cc(OC)c1O [ETOPOSIDE] | 1.3 µM |  |  |  | Active |  |  |
| CC1(C)[C@@H](O)CC[C@]2(C)[C@H]3CC[C@@H]4[C@H]5[C@H]([C@]6(C)CO6)CC[C@]5(C(=O)O)CC[C@@]4(C)[C@]3(C)CC[C@@H]12 | > 25 µM | > 25 µM | inactive | 4.08 µM | inactive |  |  |
| C=C(C)[C@@H]1CC[C@]2(C(=O)O)CC[C@]3(C)[C@H](CC[C@@H]4[C@@]5(C)CC[C@H](O)C(C)(C)[C@@H]5CC[C@]43C)[C@@H]12 [BETULINIC ACID] | 10.5 µM | 13.5 µM | inactive | 15.2 µM | inactive | 3.16 µM | 3.98 µM |
| C=CCNC(=O)O[C@H]1CC[C@]2(C)[C@H]3CC[C@@H]4[C@H]5[C@H](C(=C)C)CC[C@]5(C(=O)O)CC[C@@]4(C)[C@]3(C)CC[C@H]2C1(C)C | 17.6 µM | 17.7 µM | inactive | 0.65 µM | Active |  |  |
| C=C(C)[C@@H]1CC[C@]2(C(=O)O)CC[C@]3(C)[C@H](CC[C@@H]4[C@@]5(C)CC[C@H](OC(=O)NCc6ccccc6)C(C)(C)[C@@H]5CC[C@]43C)[C@@H]12 | > 25 µM | 22.2 µM | Active | 0.45 µM | Active |  |  |
| C=C(C)[C@@H]1CC[C@]2(C(=O)O)CC[C@]3(C)[C@H](CC[C@@H]4[C@@]5(C)CC[C@H](OS(=O)(=O)c6ccccc6)C(C)(C)[C@@H]5CC[C@]43C)[C@@H]12 | 6.84 µM | 21.3 µM | inactive | 0.8 µM | Active |  |  |
| C=C(C)[C@@H]1CC[C@]2(C(=O)NS(=O)(=O)c3ccccc3)CC[C@]3(C)[C@H](CC[C@@H]4[C@@]5(C)CC[C@H](OC(=O)NS(=O)(=O)c6ccccc6)C(C)(C)[C@@H]5CC[C@]43C)[C@@H]12 | 17.4 µM | 13.3 µM | Active | 0.92 µM | Active |  |  |
| C=C(C)[C@@H]1CC[C@]2(C(O)=S)CC[C@]3(C)[C@H](CC[C@@H]4[C@@]5(C)CC[C@H](OP(=S)(S)c6ccc(OC)cc6)C(C)(C)[C@@H]5CC[C@]43C)[C@@H]12 (stereo partly specified) | > 25 µM | > 25 µM | Active | 9.83 µM | Active |  |  |
| C=C(C=O)[C@@H]1CC[C@]2(C(=O)O)CC[C@]3(C)[C@H](CC[C@@H]4[C@@]5(C)CC[C@H](O)C(C)(C)[C@@H]5CC[C@]43C)[C@@H]12 | 14.9 µM | 4.38 µM | Active | 1.37 µM | inactive |  |  |
| C=C(C)[C@@H]1CC[C@]2(C(=O)O)CC[C@]3(C)[C@H](CC[C@@H]4[C@@]5(C)CC[C@H](OC(=O)Nc6cccc7ccccc67)C(C)(C)[C@@H]5CC[C@]43C)[C@@H]12 | > 25 µM | > 25 µM | inactive | > 25 µM | Active |  |  |
| C=C(C)[C@@H]1CC[C@]2(C(O)=S)CC[C@]3(C)[C@H](CC[C@@H]4[C@@]5(C)CCC(=O)C(C)(C)[C@@H]5CC[C@]43C)[C@@H]12 | > 25 µM | > 25 µM | inactive | > 25 µM | inactive |  |  |
